This note sets out measurements from ChEMBL document CHEMBL1152321, “Recent advances in the chemistry and biology of new generation taxoids” (J Nat Prod, 2009).

Activity calls are given as the source filed them. The rule behind the calls is not given here.

For data set [1], the system named is A2780. In words: Cytotoxicity against human topotecan-resistant A2780 cells after 72 hrs. In kind it is functional, cell-based. The settings on record: A2780, 72 h.
Data set [2] is described as follows: Cytotoxicity against human paclitaxel and cyclosporine-resistant A2780TC1 cells overexpressing class 3 beta-tubulin after 72 hrs. To be noted: A2780TC1, 72 h. It counts as functional, cell-based.
Data set [3] is described as follows: Cytotoxicity against human paclitaxel and cyclosporine-resistant A2780TC3 cells overexpressing class 3 beta-tubulin after 72 hrs. In kind it is functional, cell-based. The settings on record: A2780TC3, 72 h.
Data set [4] is described as follows: Cytotoxicity against human A2780/ADR cells after 72 hrs. In kind it is functional, cell-based.
For data set [5], the system named is A2780. Briefly: Cytotoxicity against human cisplatin-resistant A2780 cells after 72 hrs. It counts as functional, cell-based. The settings on record: A2780, 72 h.
Data set [6] has as its system A2780. Briefly: Cytotoxicity against human wild type A2780 cells after 72 hrs. In kind it is functional, cell-based. The settings on record: A2780, 72 h.
Data set [7] in a line: Cytotoxicity against P-glycoprotein deficient wild type human LCC-6 cells after 72 hrs. In kind it is functional, cell-based. To be noted: LCC-6, 72 h.
Data set [8] in a line: Cytotoxicity against multidrug-resistant human NCI/ADR cells after 72 hrs. The settings on record: NCI/ADR-RES. In kind it is functional, cell-based.
Data set [9] has as its system MCF7. In words: Cytotoxicity against P-glycoprotein deficient wild type human MCF7 cells after 72 hrs. In kind it is functional, cell-based. To be noted: MCF7, 72 h.
Data set [10] in a line: Cytotoxicity against human LCC-6 cells expressing P-glycoprotein after 72 hrs. It counts as functional, cell-based. The settings on record: LCC-6, 72 h.
In data set [11] the test system is A2780. Briefly: Resistance factor, ratio of IC50 for paclitaxel and cyclosporine-resistant human A2780TC3 cells overexpressing class 3 beta-tubulin to IC50 for wild type human A2780 cells. In kind it is functional.
The nature of data set [12]: Activity ratio of compound IC50 to paclitaxel IC50 for paclitaxel and cyclosporine-resistant human A2780TC3 cells overexpressing class 3 beta-tubulin. It counts as functional.
In data set [13] the test system is A2780. In words: Resistance factor, […] harboring point mutation in beta-tubulin. In kind it is functional.
A short description of data set [14]: Resistance factor, ratio of IC50 for human LCC-6 cells expressing P-glycoprotein to IC50 for P-glycoprotein deficient wild type human LCC-6 cells. Details: reference not given here. In kind it is functional.
Data set [15] relates to MCF7. In words: Resistance factor, ratio of IC50 for P-glycoprotein deficient wild type human MCF7 cells to IC50 for multidrug-resistant human NCI/ADR cells. In kind it is functional.
Data set [16] is described as follows: Cytotoxicity against human primary pancreatic ductal cells up to 10 uM. In kind it is cell-based.
Data set [17] is filed under the species Mus musculus. In words: Toxicity in SCID mouse assessed as decrease in body weight after day 15 to day 20. It counts as organism-based. Details: scale not given: the % may be the effect or the level left. To be noted: in vivo.
Data set [18] relates to DLD-1. Briefly: Antitumor activity against human DLD1 cells expressing P-glycoprotein xenografted in SCID mouse assessed as no palpable tumors at 10 mg/kg, iv administered on day 5, 8, 11 post tumor implantation measured on day 167. It counts as functional, organism-based. Details: dose 10 mg/kg. The procedure, abridged: (§1)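 SCID mice carrying subcutaneous Pgp+ DLD-1 human colon tumours were dosed i.v. q3d×3 on days 5, 8 and 11 after implant, in Tween/EtOH vehicle, with vehicle and untreated control groups. Growth delay was compared with controls by Cox-Mantel test. Cures were mice with no palpable tumour on day 167. Toxicity was counted as death or more than 20% body-weight loss.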
(A xenograft is tissue or cells of one species grown in another, often human tumour cells in immunodeficient mice.)

The test system of data set [19] is DLD-1. In words: Antitumor activity against human DLD1 cells expressing P-glycoprotein xenografted in SCID mouse assessed as no palpable tumors at 20 mg/kg, iv administered on day 5, 8, 11 post tumor implantation measured on day 167. In kind it is functional, organism-based. Details: dose 20 mg/kg. The gist of the method: as §1
The test system of data set [20] is DLD-1. Briefly: Antitumor activity against human DLD1 cells expressing P-glycoprotein xenografted in SCID mouse assessed as tumor growth delay at 40 mg/kg, iv administered on day 5, 8, 11 post tumor implantation. In kind it is functional. The gist of the method: as §1
Data set [21] concerns DLD-1. In words: Antitumor activity against human DLD1 cells expressing P-glycoprotein xenografted in SCID mouse assessed as tumor growth delay at 10 mg/kg, iv administered on day 5, 8, 11 post tumor implantation. It counts as functional. The gist of the method: as §1
The subject of data set [22] is DLD-1. In words: Antitumor activity against human DLD1 cells expressing P-glycoprotein xenografted in SCID mouse assessed as tumor growth delay at 20 mg/kg, iv administered on day 5, 8, 11 post tumor implantation. In kind it is functional. The gist of the method:
as §1

Data set [23] in a line: Induction of tubulin polymerization at 10 uM in absence of GTP.
Data set [24] deals with HT-29. Briefly: Cytotoxicity against human HT-29 cells after 72 hrs. In kind it is functional, cell-based. To be noted: HT-29, 72 h.
Data set [25] is described as follows: Induction of tubulin polymerization at 10 uM in presence of Ca2+.
Data set [26] concerns MCF7. Briefly: Resistance factor, ratio of IC50 for human MCF7 cells expressing P-glycoprotein to IC50 for P-glycoprotein deficient wild type human MCF7 cells. In kind it is functional.
For data set [27], the system named is PANC-1. In words: Cytotoxicity against human PANC1 cells expressing mdr1, mrp1, mrp2, lrp genes after 72 hrs. It counts as functional, cell-based. To be noted: PANC-1, 72 h.
Data set [28] has as its system MCF7. Briefly: Cytotoxicity against human MCF7 cells expressing P-glycoprotein after 72 hrs. It counts as functional, cell-based. The settings on record: MCF7, 72 h.
Data set [29] concerns Mus musculus. In words: Toxicity in SCID mouse xenografted with human DLD1 cells assessed as decrease in body weight at 20 mg/kg, iv administered on day 5, 8, 11 post tumor implantation. More on the design: dose 20 mg/kg, route intravenous. The settings on record: in vivo. In kind it is organism-based, DLD-1.
For data set [30], the system named is NCI-H460. In words: Cytotoxicity against human H460 cells after 72 hrs. In kind it is functional, cell-based. The settings on record: NCI-H460, 72 h.

With `CC(=O)O[C@@]1([C@@H]2/C(C)=C(/O)C(=O)C3=C(C)[C@@H](OC(=O)[C@H](O)[C@H](C=C(C)C)NC(=O)OC(C)(C)C)C[C@@](O)([C@H]2OC(=O)c2cccc(F)c2)C3(C)C)CO[C@@H]1CCO`, the IC50 (in general, the point on the concentration scale where inhibition reaches its midpoint) in data set [1] was found to be 6.9 nM; in data set [2], 4450 nM; in data set [3], 745 nM; in data set [4], 2220 nM; in [5], 4.9 nM; in data set [6], 6.1 nM.

For `CC(=O)O[C@H]1C(=O)[C@@]2(C)[C@H]([C@H](OC(=O)c3ccccc3)[C@]3(O)[C@H]4OC/C=C/Cc5ccccc5C(=O)N[C@@H](C=C(C)C)[C@@H](O)C(=O)O[C@@H]4C(C)=C1C3(C)C)[C@]1(OC(C)=O)CO[C@@H]1C[C@@H]2O`, the IC50 worked out at 130 nM in data set [7], 1000 nM in data set [8], 398 nM in data set [9] and 618 nM in data set [10].

For the compound `CC(=O)O[C@@]1(C2/C(C)=C(/O)C(=O)C3=C(C)[C@@H](OC(=O)[C@H](O)[C@H](CC(C)C)NC(=O)OC(C)(C)C)C[C@@](O)([C@H]2OC(=O)c2ccccc2)C3(C)C)CO[C@@H]1CCO` (some centres undefined), the IC50 in [1] is 27.5 nM; in data set [2], 2060 nM; in data set [3] it was 2240 nM; in data set [4], 2620 nM; in [5], 16.8 nM; in [6] it was 17.4 nM. For the same compound, the figures for the “Ratio IC50” value in data set [11] and in data set [12] were 129 and 8, respectively.

Take `CCC(=O)O[C@H]1C(=O)[C@@]2(C)[C@H]([C@H](OC(=O)c3cccc(OC)c3)[C@]3(O)C[C@H](OC(=O)[C@H](O)[C@H](C=C(C)C)NC(=O)OC(C)(C)C)C(C)=C1C3(C)C)[C@]1(OC(C)=O)CO[C@@H]1C[C@@H]2O`: the Ratio in [13] came to 5.1; in [14] it was 0.9; in data set [15], 0.92. The compound further showed an IC50 in data set [7] of 1 nM.

Take `CC(=O)O[C@@]12CO[C@@H]1C[C@H](O)[C@@]1(C)C(=O)[C@H](OC(=O)C3CC3)C3=C(C)[C@@H](OC(=O)[C@H](O)[C@H](C=C(C)C)NC(=O)OC(C)(C)C)C[C@@](O)([C@@H](OC(=O)c4ccccc4)[C@H]21)C3(C)C`: the Activity result in data set [16] was “Not Active”; in data set [17], 3%; in data set [20], over 150 days; in data set [21], 37 days; in data set [22], over 150 days. The result in [18] was inactive. In addition, the result in data set [19] was Active.

`CC(=O)O[C@H]1C(=O)[C@@]2(C)[C@H]([C@H](OC(=O)c3ccccc3)[C@]3(O)[C@H]4OCC/C=C/c5ccccc5C(=O)N[C@@H](c5ccccc5)[C@@H](O)C(=O)O[C@@H]4C(C)=C1C3(C)C)[C@]1(OC(C)=O)CO[C@@H]1C[C@@H]2O`: the IC50 in data set [7] is 2.09 nM; in data set [8], 183 nM; in data set [9], 3.49 nM; in [6], 31 nM; in [24] it was 17 nM; in [10] it was 129 nM. The inhibition entry in data set [23] and in data set [25] was “Active” each time.

On to `CC(=O)O[C@H]1C(=O)[C@@]2(C)[C@H]([C@H](OC(=O)c3ccccc3)[C@]3(O)[C@H]4OC/C=C/Cc5ccccc5C(=O)N[C@@H](c5ccccc5)[C@@H](O)C(=O)O[C@@H]4C(C)=C1C3(C)C)[C@]1(OC(C)=O)CO[C@@H]1C[C@@H]2O`, for which the IC50 was 12.2 nM in [7]; 592 nM in [8]; 12.3 nM in data set [9]; 114 nM in [6]; 29.2 nM in [24]; 300 nM in [10].

`CC(=O)O[C@H]1C(=O)[C@@]2(C)[C@H]([C@H](OC(=O)c3ccccc3)[C@]3(O)[C@H]4OC/C=C\OCc5ccccc5C(=O)N[C@@H](c5ccccc5)[C@@H](O)C(=O)O[C@@H]4C(C)=C1C3(C)C)[C@]1(OC(C)=O)CO[C@@H]1C[C@@H]2O`: the IC50 in [7] worked out at 348 nM; in data set [8] it was 1140 nM; in [9] it was 196 nM; in [6] it was 198 nM; in [24], 62 nM; in [10], 1920 nM.

`CC(=O)O[C@H]1C(=O)[C@@]2(C)[C@H]([C@H](OC(=O)c3ccccc3)[C@]3(O)[C@H]4OC/C=C/OCc5ccccc5C(=O)N[C@@H](c5ccccc5)[C@@H](O)C(=O)O[C@@H]4C(C)=C1C3(C)C)[C@]1(OC(C)=O)CO[C@@H]1C[C@@H]2O`: the IC50 in data set [7] was determined as 2070 nM; in data set [8] it was 10000 nM; in data set [9] it was 1650 nM; in [6], 1480 nM; in data set [24], 523 nM; in data set [10], 2280 nM.

In the case of `CC(=O)O[C@@]12CO[C@@H]1C[C@H](O)[C@@]1(C)C(=O)[C@H](OC(=O)C3CC3)C3=C(C)[C@@H](OC(=O)[C@H](O)[C@H](C=C(F)F)NC(=O)OC(C)(C)C)C[C@@](O)([C@@H](OC(=O)c4ccccc4)[C@H]21)C3(C)C`, in [26], the Ratio was 50. The IC50 in data set [27] came out at 5.85 nM; in data set [28], 6 nM; in data set [9] it was 0.12 nM; in data set [24] it was 0.85 nM.

As for `CC(=O)O[C@@]1([C@@H]2/C(C)=C(/O)C(=O)C3=C(C)[C@@H](OC(=O)[C@H](O)[C@H](CC(C)C)NC(=O)OC(C)(C)C)C[C@@](O)([C@H]2OC(=O)c2cccc(F)c2)C3(C)C)CO[C@H]1CCO`, the IC50 in data set [1] amounted to 12.8 nM; in data set [2], 1500 nM; in data set [3], 460 nM; in data set [4], 3730 nM; in data set [5] it was 11.8 nM; in [6], 11.1 nM. Further, the “Ratio IC50” value in [11] was determined as 41; in [12], 39.

For the compound `CC(=O)O[C@H]1C(=O)[C@@]2(C)[C@H]([C@H](OC(=O)c3ccccc3)[C@]3(O)C[C@H](OC(=O)[C@H](O)[C@@H](NC(=O)c4ccccc4)c4ccccc4)C(C)=C1C3(C)C)[C@]1(OC(C)=O)CO[C@@H]1C[C@@H]2O` [PACLITAXEL], the Activity result in [29] is “Non-toxic”; in data set [22], 8 days. Also, the concentration for half-maximal inhibition (IC50) in [1] came out at 7.2 nM; in data set [7], 2.45 nM; in [27] it was 25.7 nM; in data set [3], 17800 nM; in [30], 4.9 nM; in data set [5] it was 2.2 nM. Also, the IC50 in data set [6] turned out to be 1.7 nM; in data set [10], 110 nM. In addition, in data set [19], the result was inactive.
